The record followed here is ChEMBL document CHEMBL2434877, “Synthesis and SAR study of novel 3,3-diphenyl-1,3-dihydroindol-2-one derivatives as potent eIF2·GTP·Met-tRNAiMet ternary complex inhibitors” (Eur J Med Chem, 2013).

Experiment [1] can be described thus: Antiproliferative activity against mouse KLN205 cells after 5 days by SRB assay. Format: functional, cell-based. To be noted: 120 h. A digest of the protocol:
(§1)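 Adherent cells plated, allowed to settle overnight, then exposed 5 days to 0.54–20 µM compound. Fixed in cold 10% TCA (4 °C, 1 h), stained with 0.4% SRB in 1% acetic acid for 1 h, dye solubilized in 10 mM Tris pH 10, A490 read. Time-zero plates used for %T/C. IC50 is the 50% growth-inhibition concentration, mean of 2 experiments each in triplicate.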
On the technique in general: The SRB assay estimates cell density from bound dye.

Experiment [2] in a line: Antiproliferative activity against human CRL2351 cells after 5 days by SRB assay. Format: functional, cell-based. The conditions noted are these: 120 h. A digest of the protocol:
as §1

A short description of experiment [3]: Antiproliferative activity against human CRL2813 cells after 5 days by SRB assay. Format: functional, cell-based. To be noted: CRL2813, 120 h. A digest of the protocol: as §1
For experiment [4], the species on record is Mus musculus. Briefly: Inhibition of eIF2-GTP-Met-tRNAi (Met) in mouse KLN205 cells assessed as increase in CHOP mRNA expression by qRT-PCR analysis relative to DMSO-treated control. Format: cell-based. The method, boiled down:
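CHOP mRNA measured by PCR in KLN-205 cells, triplicate in at least two independent runs. Transcript quantities normalized to 18S rRNA and expressed as fold over DMSO control.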

The species named for experiment [5] is Mus musculus. Briefly: Inhibition of eIF2-GTP-Met-tRNAi (Met) in mouse KLN205 cells assessed as increase in ATF-4 expression at 80 uM by dual luciferase reporter gene assay relative to control. Format: cell-based. A digest of the protocol: (§2)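 KLN-205 cells carry firefly luciferase fused to the ATF-4 5′UTR and renilla luciferase behind a uORF-free 5′UTR. Cells treated overnight with compound at 10, 20, 40 or 80 µM, then read with a glow-type dual luciferase kit. Firefly/renilla ratio corrected for the same ratio in DMSO wells on the same plate.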

Experiment [6] is filed under the species Mus musculus. Briefly: Inhibition of eIF2-GTP-Met-tRNAi (Met) in mouse KLN205 cells assessed as increase in ATF-4 expression at 40 uM by dual luciferase reporter gene assay relative to control. The experiment is classed as cell-based. The method, boiled down:
as §2

The species named for experiment [7] is Mus musculus. Briefly: Inhibition of eIF2-GTP-Met-tRNAi (Met) in mouse KLN205 cells assessed as increase in ATF-4 expression at 10 to 80 uM by dual luciferase reporter gene assay. Format: cell-based. A digest of the protocol: as §2
For orientation: Reporter assays use an easily measured gene product as a stand-in for the process of interest.

The subject of experiment [8] is MCF7. Briefly: Antitumor activity against human MCF7 cells xenografted in mouse assessed as regression in tumor size at 140 mg/kg, sc bid for 3 weeks relative to control. The experiment is classed as functional. To be noted: route subcutaneous.

Active and inactive are the calls of the source. The rule behind the calls is not given here.

Broadly, the IC50 is the concentration needed to halve the response being measured. Regarding `COc1ccc(C2(c3cc(C(C)(C)C)ccc3OCCN3CCOCC3)C(=O)Nc3ccc(I)cc32)cc1` (racemic), the results for the IC50 in experiment [1], in experiment [2] and in experiment [3] were 12 µM, 6.1 µM and 2.6 µM, respectively.
Turning to `CC(C)(C)c1ccc(O)c(C2(c3ccccc3)C(=O)Nc3ccc(-c4ccc(N5CCOCC5)nc4)cc32)c1` (configuration not stated), the figures for the half-maximal inhibitory concentration (IC50) in experiment [1], in experiment [2] and in experiment [3] were 13.3 µM, 1.8 µM and 2.5 µM, respectively. The fold change (FC) in experiment [4] was determined as 20.8; in experiment [5], 15.6.
On to `COc1ccc(C2(c3cc(C(C)(C)C)ccc3OCCN3CCOCC3)C(=O)Nc3ccccc32)cc1` (racemic), for which the IC50 in experiment [1] came to 4.3 µM; in experiment [2], 2.65 µM; in experiment [3], 2.4 µM. Also, the fold change (FC) stood at 6.3 in experiment [6] and 7.1 in experiment [4].
As for `CN(C)c1ccc(C2(c3cc(C(C)(C)C)ccc3OCCN3CCOCC3)C(=O)Nc3ccccc32)cc1` (racemic), the IC50 in experiment [1] came out at 2.2 µM; in experiment [2] it was 4.7 µM; in experiment [3], 7.5 µM. Further, the fold change (FC) came to 7.15 in experiment [6] and 4.15 in experiment [4].
In the case of `C#CCOc1ccc(C(C)(C)C)cc1C1(c2ccccc2)C(=O)Nc2ccccc21` (racemic), the IC50 in experiment [1] was above 20 µM; in experiment [2], 17.5 µM; in experiment [3], above 20 µM.
As to `COc1ccc(C2(c3cc(C(C)(C)C)ccc3O)C(=O)Nc3ccc(OC)cc32)cc1` (racemic), the IC50 in experiment [1] is 14.3 µM; in experiment [2] it was 2.9 µM; in experiment [3], 11.1 µM. Moreover, in experiment [7], the “ATF-4 reporter expression relative to DMSO control” value was “inactive”.
Turning to `COC(=O)c1cccc2c1NC(=O)C2(c1ccc(OC)cc1)c1cc(C(C)(C)C)ccc1OCCN1CCOCC1` (racemic), the half-inhibitory concentration (IC50) came to 17 µM in experiment [1], 16.3 µM in experiment [2] and 14.6 µM in experiment [3]. Besides, the “ATF-4 reporter expression relative to DMSO control” value in experiment [7] is “inactive”.
On to `CC(C)(C)c1ccc(O)c(C2(c3ccc(O)cc3)C(=O)Nc3ccccc32)c1` (configuration not stated), for which the IC50 in experiment [1] is 17.3 µM; in experiment [2] it was 2 µM; in experiment [3] it was 4 µM.
For `COc1ccc(C2(c3cc(C(C)(C)C)ccc3OCCN3CCOCC3)C(=O)Nc3ccc(OC(F)(F)F)cc32)cc1` (racemic), the half-inhibitory concentration (IC50) in experiment [1] was found to be 9.3 µM; in experiment [2], 2.9 µM; in experiment [3] it was 1.9 µM. Besides, the fold change (FC) in experiment [6] is 5.11; in experiment [4], 3.49.
Take `COc1ccc(C2(c3cc(C(C)(C)C)ccc3OCCN3CCOCC3)C(=O)Nc3ccc(OC)cc32)cc1` (racemic): the half-maximal inhibitory concentration (IC50) in experiment [1] amounted to 2.75 µM; in experiment [2], 4.5 µM; in experiment [3], 2.9 µM.
For `CN(C)CCOc1ccc(C(C)(C)C)cc1C1(c2ccccc2)C(=O)Nc2ccccc21` (racemic), in that order: 1.2 µM, 1.4 µM and 2.4 µM.
Take `CC(C)(C)c1ccc(OCC(=O)O)c(C2(c3ccccc3)C(=O)Nc3ccccc32)c1` (racemic): the IC50 in experiment [1], in experiment [2] and in experiment [3] was above 20 µM in each case. In addition, in experiment [7], the “ATF-4 reporter expression relative to DMSO control” value is “inactive”.
With `CC(C)(C)c1ccc(O)c(C2(c3ccccc3)C(=O)Nc3ccc(OC(F)(F)F)cc32)c1` (racemic), the results for the IC50 in experiment [1], in experiment [2] and in experiment [3] were 8 µM, 2.5 µM and 1 µM, respectively.
Regarding `CN(C)c1ccc(C2(c3cc(C(C)(C)C)ccc3OCCN3CCOCC3)C(=O)Nc3c2ccc(F)c3F)cc1` (racemic), the values for the half-inhibitory concentration (IC50) in experiment [1], in experiment [2] and in experiment [3] were 15.7 µM, 4 µM and 11 µM, respectively.
Consider `CC(C)(C)c1ccc(O)c(C2(c3ccccc3)C(=O)Nc3ccc4ncsc4c32)c1` (racemic), for which the results for the concentration for half-maximal inhibition (IC50) in experiment [1], in experiment [2] and in experiment [3] were 8 µM, 2.2 µM and 0.95 µM, respectively. For the same compound, the “ATF-4 reporter expression relative to DMSO control” value in experiment [7] was “inactive”.
Take `Cc1cc(C2(c3cc(C(C)(C)C)ccc3O)C(=O)Nc3ccccc32)ccc1Cl` (racemic): the results for the IC50 in experiment [1], in experiment [2] and in experiment [3] were 4.3 µM, 2.9 µM and 2.9 µM, respectively.
On to `COc1ccc(C2(c3cc(C(C)(C)C)ccc3O)C(=O)Nc3c2ccc(F)c3F)cc1` (racemic), for which the 50% inhibitory concentration (IC50) in experiment [1] amounted to 12.3 µM; in experiment [2] it was 0.95 µM; in experiment [3] it was 3 µM. In experiment [7], the “ATF-4 reporter expression relative to DMSO control” value is “inactive”.
As to `CC(C)(C)c1ccc(O)c(C2(c3cccnc3)C(=O)Nc3ccccc32)c1` (racemic), the IC50 in experiment [1] is above 20 µM; in experiment [2], 6.4 µM; in experiment [3], 11.5 µM.
Consider `COc1ccc(C2(c3cc(C(C)(C)C)ccc3O)C(=O)Nc3ccccc32)cc1` (racemic), for which the figures for the IC50 in experiment [1], in experiment [2] and in experiment [3] were 15.7 µM, 2.65 µM and 2.75 µM, respectively. For the same compound, the fold change (FC) in experiment [6] worked out at 5.6; in experiment [4], 4.09.
For the compound `COc1ccc(C2(c3cc(C(C)(C)C)ccc3OCCN3CCOCC3)C(=O)Nc3ccccc32)cc1F` (racemic), the concentration for half-maximal inhibition (IC50) in experiment [1] is 3.4 µM; in experiment [2] it was 2.5 µM; in experiment [3], 2.7 µM.
Regarding `COc1ccc(C2(c3cc(C(C)(C)C)ccc3OCCN3CCOCC3)C(=O)Nc3ccccc32)cc1OC` (racemic), the IC50 in experiment [1], in experiment [2] and in experiment [3] was above 20 µM throughout.
Take `CC(C)(C)c1ccc(O)c(C2(c3ccc(CN4CCOCC4)cc3)C(=O)Nc3ccccc32)c1` (racemic): the 50% inhibitory concentration (IC50) came out at 17.3 µM in experiment [1], 7.3 µM in experiment [2] and 7.8 µM in experiment [3]. For the same compound, the fold change (FC) in experiment [4] is 4.68; in experiment [5] it was 12.4.
On to `CC(C)(C)c1ccc(O)c(C2(c3ccc(O)cc3)C(=O)Nc3c2ccc(F)c3F)c1` (configuration not stated), for which the IC50 in experiment [1] is 15.3 µM; in experiment [2], above 20 µM; in experiment [3] it was 10.7 µM. In addition, the fold change (FC) in experiment [6] came out at 2.9; in experiment [4] it was 3.09.
As for `CC(C)(C)c1ccc(O)c(C2(c3ccccc3)C(=O)Nc3ccccc32)c1` (configuration not stated), the half-inhibitory concentration (IC50) in experiment [1] amounted to 14.4 µM; in experiment [2], 3.4 µM; in experiment [3], 4.8 µM. In addition, the fold change (FC) in experiment [6] was 3.7; in experiment [4], 3.77. The Activity in experiment [8] was 30%.
Turning to `CC(C)(C)c1ccc(O)c(C2(c3ccccc3)C(=O)Nc3ccc(I)cc32)c1` (racemic), the 50% inhibitory concentration (IC50) amounted to 14.9 µM in experiment [1], 3.5 µM in experiment [2] and 2.8 µM in experiment [3]. The figures for the fold change (FC) in experiment [6] and in experiment [4] were 7.2 and 4.36, respectively.
On to `CC(C)(C)c1ccc(OCCN2CCOCC2)c(C2(c3ccccc3)C(=O)Nc3ccccc32)c1` (racemic), for which the figures for the IC50 in experiment [1], in experiment [2] and in experiment [3] were 6.8 µM, 3.35 µM and 2.4 µM, respectively.
For `CN(C)c1ccc(C2(c3cc(C(C)(C)C)ccc3O)C(=O)Nc3ccccc32)cc1` (racemic), in that order: 10.9 µM, 2.3 µM and 11 µM.
Turning to `CC(C)(C)c1ccc(OCCN2CCNCC2)c(C2(c3ccccc3)C(=O)Nc3ccccc32)c1` (racemic), the IC50 in experiment [1] came out at 1.2 µM; in experiment [2], 0.9 µM; in experiment [3], 12.8 µM. Also, the “ATF-4 reporter expression relative to DMSO control” value in experiment [7] is “inactive”.
As to `COC(=O)c1cccc2c1NC(=O)C2(c1ccc(OC)cc1)c1cc(C(C)(C)C)ccc1O` (racemic), the half-maximal inhibitory concentration (IC50) in experiment [1] was above 20 µM; in experiment [2], 3.4 µM; in experiment [3] it was 12.2 µM.
